DDE Tn7 FP inh: inhibitors of Tn7 peptide binding to human fibrin DD(E); P02675; FP displacement of FITC-Tn7 peptide from fibrin DD(E); 0% = median of compound wells per plate; AID 720508; inhibition, % at 8.3 µM; hit rate 0.13% among 370,000;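 active means inhibition above the mean of compounds falling within the control limits plus 3 SD of them, cut at about 14% in these data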;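 further: 0% = plate median of compound wells and 100% = 10 µM Aha-Tn7 peptide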
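Assay system: Human fibrin DD(E) protein | Medium: Tris buffer with calcium and detergent, pH 7.8 | Reagent: 0.1 µM fluorescent Tn7 | Compound dosing: Single point at 8.3 µM | Times: 10 min preincubation, 3 h with tracer, room temperature | Detection: Fluorescence polarization of the labelled Tn7 tracer | Controls: Aha-Tn7 high control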
ADAM10 inh: inhibitors of human ADAM10 | hit rate 0.62% among 370,000 | inhibition, % at 7 µM | recombinant ADAM10, EDANS/DABCYL FRET peptide cleavage, 3 h;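 active means inhibition above a per-campaign cutoff equal to the mean of compounds falling between control-based bounds plus 3 SD, cut at about 20% in these data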;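 further: 0% = DMSO wells while the 100% control is not disclosed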
Tn6 DDE FP: inhibitors of Tn6 peptide binding to human fibrin DD(E); P02675; Fibrin DD(E) TRITC-Tn6 fluorescence polarization displacement; inhibition, % at 8.3 µM; hit rate 0.21% among 370,000; AID 720509;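 active means inhibition above a per-campaign cutoff: mean of compounds within control limits plus 3 SD, cut at about 15% in these data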;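 further: 0% = median of all compound wells on the plate and 100% = blocking peptide control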
ADAM17 inh: inhibitors of human ADAM17 | P78536 | AID 720648 | hit rate 0.83% among 370,000 | recombinant ADAM17, EDANS/DABCYL FRET peptide cleavage | inhibition, % at 6.95 µM;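 active means inhibition above the mean of compounds lying between control limits plus 3 SD, set per campaign, cut at about 8.5% in these data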;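 further: 0% = DMSO-only wells as the low control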
PLCb3 inh: PLC-beta3 (human) inhibition, primary screen | Q01970 | Purified PLC-beta3, fluorogenic substrate, fluorescence | inhibition, % at 12.2 µM | hit rate 0.18% among 370,000; in the data active means inhibition above about 11%;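 further: 0% = median of compound wells on plate and 100% = full blocker control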
PLC-gamma1 inh: blocks human PLC-gamma1 enzyme activity | hit rate 0.84% among 370,000 | purified PLC-gamma1, fluorogenic substrate, fluorescence | inhibition, % at 12.2 µM
Target sequence (P19174 whole entry, looked up): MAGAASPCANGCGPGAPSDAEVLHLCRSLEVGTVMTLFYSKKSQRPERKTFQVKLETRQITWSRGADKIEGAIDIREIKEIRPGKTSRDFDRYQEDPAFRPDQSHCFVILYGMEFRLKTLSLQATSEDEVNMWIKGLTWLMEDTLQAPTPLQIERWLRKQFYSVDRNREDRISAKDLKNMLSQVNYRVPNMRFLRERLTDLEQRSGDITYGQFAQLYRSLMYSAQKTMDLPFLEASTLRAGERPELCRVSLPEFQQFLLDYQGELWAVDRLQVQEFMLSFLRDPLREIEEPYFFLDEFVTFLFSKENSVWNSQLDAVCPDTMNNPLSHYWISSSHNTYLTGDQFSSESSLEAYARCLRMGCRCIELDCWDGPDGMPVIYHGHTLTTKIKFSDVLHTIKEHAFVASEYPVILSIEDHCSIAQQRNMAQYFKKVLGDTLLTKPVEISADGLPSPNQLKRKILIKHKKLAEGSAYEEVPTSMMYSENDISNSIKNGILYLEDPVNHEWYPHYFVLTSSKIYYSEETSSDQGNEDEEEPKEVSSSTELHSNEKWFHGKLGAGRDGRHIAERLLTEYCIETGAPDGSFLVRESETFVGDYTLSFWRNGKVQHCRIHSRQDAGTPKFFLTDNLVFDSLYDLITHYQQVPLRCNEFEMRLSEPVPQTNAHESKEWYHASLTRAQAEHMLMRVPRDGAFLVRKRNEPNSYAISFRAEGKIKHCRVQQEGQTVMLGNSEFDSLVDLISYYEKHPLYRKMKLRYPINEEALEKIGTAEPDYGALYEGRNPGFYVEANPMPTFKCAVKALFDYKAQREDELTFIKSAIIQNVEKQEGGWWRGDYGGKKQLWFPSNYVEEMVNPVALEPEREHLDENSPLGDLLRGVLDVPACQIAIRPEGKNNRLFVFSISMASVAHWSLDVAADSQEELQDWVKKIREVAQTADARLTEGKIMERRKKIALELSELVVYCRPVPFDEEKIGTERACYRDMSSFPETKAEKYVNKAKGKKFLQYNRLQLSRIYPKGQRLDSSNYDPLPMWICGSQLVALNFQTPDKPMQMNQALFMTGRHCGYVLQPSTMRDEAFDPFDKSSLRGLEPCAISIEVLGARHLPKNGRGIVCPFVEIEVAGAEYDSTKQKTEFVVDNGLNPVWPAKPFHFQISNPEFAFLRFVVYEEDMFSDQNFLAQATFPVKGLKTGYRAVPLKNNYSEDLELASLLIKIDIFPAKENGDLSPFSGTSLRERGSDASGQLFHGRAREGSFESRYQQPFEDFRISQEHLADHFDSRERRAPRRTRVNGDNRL
PLCgamma1 ctr: counter-screen for PLC-beta3 inhibitors: inhibitors of human PLC-gamma1; shares compounds with PLC-gamma1 inh; purified PLC-gamma1, fluorogenic substrate, fluorescence; inhibition, % at 12.3 µM; hit rate 3.1% among 3,300; AID 743258
PLCbeta3 conf: human PLC-beta3 inhibition, confirmation; purified PLC-beta3, fluorogenic substrate fluorescence; hit rate 1% among 3,300; inhibition, % at 12.3 µM; AID 743261; shares compounds with PLC-gamma1 inh; in the data active means inhibition above about 11%
An asterisk follows results filed as active; · = no result given. Hits are enriched below; roughly 2.3% of the tested compounds scored in any of these assays. Unless noted, no stated cut-off is given here; in the data, active means inhibition above about 9.5%; inactive means the rest.

SMILES | DDE Tn7 FP inh | ADAM10 inh | Tn6 DDE FP | ADAM17 inh | PLCb3 inh | PLC-gamma1 inh | PLCgamma1 ctr | PLCbeta3 conf
Cc1cccc(C)c1N(CC(O)Cn1c2ccccc2c2ccccc21)S(C)(=O)=O (centres undefined) | 4.7 | 14.3 | -6.0 | 5.5 | 1.7 | -0.2 | · | ·
Cc1ccc(F)cc1NC(=O)CCOc1ccccc1 | 0.1 | 0.5 | 2.0 | 4.1 | 11.2* | 10.6* | 4.7 | 4.3
Cc1[nH]n(-c2ccccc2)c(=O)c1C(C[N+](=O)[O-])c1ccccc1Cl (centres undefined) | -1.0 | 0.9 | 6.6 | 0.0 | -2.2 | 0.3 | · | ·
CC1(C(=O)NS(=O)(=O)c2cccc(Cl)c2)CCN1C(=O)Cc1ccsc1 (centres undefined) | -7.2 | 1.3 | -6.5 | 2.2 | 2.1 | 10.2* | -8.9 | -4.8
COc1ccc(CN=C2NC(=O)CC(C(=O)Nc3cc(C)cc(C)c3)S2)cc1 (centres undefined) | -7.9 | 4.9 | -5.5 | 1.5 | 16.7* | 8.6 | 0.8 | 0.9
COC(=O)[C@]12C[C@H](CC(=O)N3CCN(C(=O)C4CC4)CC3)C(=O)N(Cc3cccc4ccccc34)C1=C[C@H](C1CCCC1)O[C@@H]2C | 3.4 | 3.2 | 0.7 | -1.3 | 4.0 | 3.2 | · | ·
CCOC(=O)CCCNC(=O)O[C@@H]1CC[C@@]23CCCN2C(=O)CCC[C@H]3C1 | -4.9 | 2.4 | 0.8 | -0.9 | 6.6 | 1.7 | · | ·
CCN(C(=O)CSc1nc2c(cnn2-c2ccccc2)c(=O)[nH]1)C1CCS(=O)(=O)C1 (centres undefined) | -5.9 | 7.0 | 1.6 | 4.1 | 6.4 | 9.7* | 3.6 | 3.6
COc1ccc(CNC(=S)OC2CCC23CCC(c2ccccc2)CC3)cc1 (centres undefined) | 7.9 | 3.7 | -0.2 | 1.6 | 3.0 | 6.9 | · | ·
COCCCNC(=O)C[C@H]1C[C@@]2(C(=O)OC)C(=C[C@H](C3CCCC3)O[C@@H]2C)N(CCc2ccc(OC)c(OC)c2)C1=O | -3.0 | 3.5 | 1.3 | 0.7 | 0.0 | -1.9 | · | ·
CCCCN1CCN(C(=O)Cn2c(=O)c3ccccc3n(CC)c2=O)CC1 | 0.6 | -7.5 | 5.4 | 3.6 | 4.6 | 3.3 | · | ·
CC1CCCCN1C(=O)c1ccccc1OC1CCN(S(C)(=O)=O)CC1 (centres undefined) | -10.5 | 7.3 | -5.7 | 2.4 | 3.1 | 9.5* | -6.2 | -7.3
CC1(C)CC2(OC2c2ccccc2)C(=O)c2ccccc21 (centres undefined) | 0.6 | -5.5 | 5.5 | -0.2 | -2.6 | 1.2 | · | ·
CN(Cc1cn(Cc2ccccc2)nn1)S(=O)(=O)c1ccccc1Br | 4.6 | -1.4 | -11.4 | -3.8 | 3.0 | 2.0 | · | ·
c1ccc(-n2nnnc2OCCOc2nnnn2-c2ccccc2)cc1 | 5.4 | 6.4 | -1.8 | 2.4 | 9.4 | 13.6* | 4.1 | 1.4
COC(=O)CC[C@H](/C=C/C(=O)OC(C)(C)C)Sc1ccc(C(C)(C)C)cc1 | -3.7 | 1.7 | 7.0 | 1.7 | 1.6 | 3.2 | · | ·
Nc1nonc1-c1nc2ccccc2n1Cc1ccc(Cl)cc1 | -5.2 | -2.4 | -4.2 | -3.4 | -5.8 | 10.6* | -8.3 | -6.4
C[C@H]1CNC(=O)C(=O)N1C[C@H](Cc1ccc(O)cc1)NC(=O)CC12CC3CC(CC(C3)C1)C2 | -10.9 | -3.4 | -1.3 | 2.2 | 11.9* | 4.6 | -5.8 | 2.1
Nc1[nH]c2cc(Cl)ccc2c1C(=O)N1CCOCC1 | 8.2 | -7.4 | 4.0 | 0.6 | -6.7 | -5.0 | · | ·
Cc1c(C)n(Cc2ccc(-c3ccccc3C(=O)O)cc2)c2ccc(C(=O)N[C@@H](C)c3ccc([N+](=O)[O-])cc3)cc12 | 3.0 | 7.5 | -2.7 | -4.1 | -8.4 | 4.3 | · | ·
COc1ccc(OCc2ccc(C(=O)O)cc2)cc1 | -3.3 | 7.8 | -4.8 | -1.2 | 3.0 | 9.9* | -3.5 | -2.1
C#CCN(CC=C)C(=O)c1ccc2nc(C3CCCCC3)oc2c1 | -2.3 | 9.1 | -3.5 | 6.4 | 0.1 | 9.5* | -4.5 | -3.3
COc1ccc(CNC(=O)CCC(=O)Nc2nnc(CC(C)C)s2)cc1 | -8.7 | 5.4 | 0.6 | 0.8 | -2.6 | 12.0* | -5.7 | -3.8
CCNC(=O)C1(C)CCN1CCS(=O)(=O)c1ccc(C)cc1 (centres undefined) | -5.2 | 6.9 | -4.9 | 4.0 | 12.6* | 2.3 | -5.9 | -0.9
O=C(NC(=S)Nc1cccc(Cl)c1N1CCOCC1)c1cccs1 | -0.3 | -1.3 | 2.8 | -1.6 | -1.7 | 9.9* | 0.9 | 1.4
SMILES | DDE Tn7 FP inh | ADAM10 inh | Tn6 DDE FP | ADAM17 inh | PLCb3 inh | PLC-gamma1 inh | PLCgamma1 ctr | PLCbeta3 conf
O=C(Oc1ccc(Br)cc1C(=S)N1CCCC1)c1ccccc1F | -5.5 | 10.2 | 2.0 | 6.3 | 1.7 | 13.2* | -4.2 | -2.8
N#Cc1ccccc1S(=O)(=O)N1CCN(CC(O)CN2CCOCC2)CC1 (centres undefined) | 0.2 | -16.4 | 2.8 | -2.1 | 0.4 | 9.7* | -4.2 | 1.3
COC(=O)c1ccc(Cn2ccc3ccc(-c4ccc5ccn(C(=O)c6cccc(OC)c6)c5c4)cc32)cc1 | -3.6 | -15.1 | -5.7 | -2.0 | -34.1 | -15.6 | · | ·
COC(=O)C1=C(C)N(C)C(=NCc2ccc(C(F)(F)F)cc2)NC1c1ccccc1C(F)(F)F (centres undefined) | 3.6 | 0.5 | 10.5 | 0.1 | 1.4 | -0.9 | · | ·
Cn1c(N)c(C(=O)CSc2nc3ccccc3c(=O)n2Cc2ccccc2)c(=O)n(C)c1=O | -0.6 | 10.2 | 5.3 | 2.1 | 5.4 | 10.6* | -4.7 | -4.1
COC(=O)[C@]12C[C@H](CC(=O)NCc3ccc(OC)c(OC)c3)C(=O)N(Cc3ccc(Cl)cc3Cl)C1=C[C@H](C(C)(C)C)O[C@@H]2C | -2.0 | 12.2 | 2.7 | 5.0 | 1.2 | -1.1 | · | ·
COC(=O)C(C)(C)c1cccnc1C#N | -1.4 | -14.2 | -4.9 | -1.8 | 2.2 | 75.6* | 76.8* | -0.6
CC1CCN(C(=O)CSc2nc3c(cnn3-c3ccc(Cl)cc3)c(=O)[nH]2)CC1 | -1.5 | 0.0 | 4.4 | 0.4 | 11.3* | 10.0* | -0.4 | 1.3
Cc1ccc(Cn2cc(CN3[C@@H](CC(C)C)COc4cccc(F)c4S3(=O)=O)nn2)cc1 | -2.2 | -4.0 | 7.5 | -2.7 | 0.2 | 1.3 | · | ·
O=C(CCn1c(=S)oc2ccccc21)N1CCCCC1 | 7.7 | -5.9 | 5.7 | -1.8 | -3.1 | -1.6 | · | ·
O=C(NCc1cccs1)O[C@H]1CC[C@@]23CCCN2C(=O)CCC[C@H]3C1 | -9.2 | 11.7 | 3.5 | -0.5 | 5.6 | 2.4 | · | ·
Cc1ccccc1NC(=O)OC1CCC12CCC(c1ccccc1)CC2 (centres undefined) | -2.6 | 2.3 | -2.2 | 0.2 | 0.8 | 4.2 | · | ·
CN(C(=O)c1cccnc1)c1nc(-c2ccccc2)cs1 | 0.1 | 8.4 | -1.9 | -1.2 | 6.5 | 9.7* | -8.2 | -5.8
Cc1ccc(CNC2CCC23CCC(c2ccccc2)CC3)o1 (centres undefined) | -9.2 | 1.4 | 1.8 | 0.9 | 1.1 | 2.4 | · | ·

Source: PubChem (The Scripps Research Institute Molecular Screening Center)
